Test results from ChEMBL document CHEMBL1157317, “Vanillic acid glycoside and quinic acid derivatives from Gardeniae Fructus” (J Nat Prod, 2006).
≈ marks a conversion by molar mass, not a printed value.

Key:
[1] = Antioxidant activity assessed as inhibition of 2,2'-azobis(2-amidinopropane)dihydrochloride-induced lipid peroxidation at 3.125 ug/ml by ferric thiocyanate system relative to control; format: functional
Method in brief: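 Linoleic acid emulsified in Tween, peroxidation induced by AAPH; oxidation followed by ferric thiocyanate method.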

[2] = biological target: Human immunodeficiency virus type 1 integrase (Human immunodeficiency virus 1, UniProt Q7ZJM1); assay: Inhibition of HIV1 recombinant integrase expressed in Escherichia coli
[3] = system: Radical scavenging activity; assay: Antioxidant activity assessed as DPPH free radical scavenging activity relative to control; format: functional
Method in brief: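 Test samples in EtOH mixed with 100 µM ethanolic DPPH, incubated 30 min at 37 °C; absorbance read at 515 nm. Percent inhibition calculated against ethanol-treated control; IC50 taken as concentration scavenging 50% of DPPH radicals.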

[4] = Antioxidant activity assessed as superoxide anion scavenging activity by xanthine oxidase oxidation system relative to control; format: functional
Method in brief: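 Superoxide produced by xanthine oxidase (1.4 × 10-8 units) with 0.1 mM xanthine in 40 mM sodium carbonate buffer pH 10.2 containing 0.1 mM EDTA, 50 µg/mL BSA and […]; 20 min at 25 °C, stopped with CuCl2. Formazan read at 560 nm; IC50 as concentration scavenging 50% of superoxide.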

Chain of Human immunodeficiency virus type 1 integrase (Q7ZJM1 whole entry): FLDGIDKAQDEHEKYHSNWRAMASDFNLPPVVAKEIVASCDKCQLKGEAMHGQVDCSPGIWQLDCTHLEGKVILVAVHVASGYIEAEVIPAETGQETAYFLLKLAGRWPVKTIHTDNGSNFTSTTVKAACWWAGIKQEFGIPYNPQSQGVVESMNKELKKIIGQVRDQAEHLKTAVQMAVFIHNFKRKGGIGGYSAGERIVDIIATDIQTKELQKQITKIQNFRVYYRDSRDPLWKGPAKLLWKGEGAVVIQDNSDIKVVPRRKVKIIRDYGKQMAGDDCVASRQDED

Compound VITAMIN E [listing 1 of 2 here] has an inhibition [1] of 61.2%.

Work on `O=C(/C=C/c1ccc(O)c(O)c1)O[C@@H]1C[C@](O)(C(=O)O)C[C@@H](OC(=O)/C=C/c2ccc(O)c(O)c2)[C@H]1O` yielded an IC50 [2] of 11.4 µM, an IC50 [3] of 5.6 µg/mL (≈ 10.8 µM) and an inhibition [1] of 51.5%. The IC50 [4] was 2.9 µg/mL (≈ 5.62 µM).

Compound `COC(=O)[C@]1(O)C[C@@H](O)[C@@H](OC(=O)/C=C/c2cc(OC)c(O)c(OC)c2)[C@H](OC(=O)/C=C/c2ccc(O)c(O)c2)C1` has an IC50 [2] of 33.8 µM, an IC50 [3] of 8.3 µg/mL (≈ 14.4 µM) and an inhibition [1] of 56%. The IC50 [4] was 1.8 µg/mL (≈ 3.13 µM).

Work on `O=c1c(O)c(-c2ccc(O)c(O)c2)oc2cc(O)cc(O)c12` [QUERCETIN] yielded an IC50 [3] of 5.9 µg/mL (≈ 19.5 µM), an inhibition [1] of 54.2% and an IC50 [4] greater than 50 µg/mL.

In the case of `O=C(O)c1ccc(O)c(O)c1` [PROTOCATECHUIC ACID], the IC50 [3] is reported as 6.9 µg/mL (≈ 44.8 µM), the inhibition [1] is reported as 38.1% and the IC50 [4] is reported as 13 µg/mL (≈ 84.3 µM).

Compound `COC(=O)[C@@]1(O)C[C@@H](OC(=O)/C=C/c2ccc(O)c(O)c2)[C@H](O)[C@H](OC(=O)/C=C/c2cc(OC)c(O)c(OC)c2)C1` has an IC50 [2] of 41.1 µM, an IC50 [3] of 8.5 µg/mL (≈ 14.8 µM) and an inhibition [1] of 54.7%. The IC50 [4] was 2.2 µg/mL (≈ 3.83 µM).

`CCOC(=O)[C@@]1(O)C[C@@H](OC(=O)/C=C/c2ccc(O)c(O)c2)[C@H](O)[C@H](OC(=O)/C=C/c2cc(OC)c(O)c(OC)c2)C1` showed an IC50 [2] of 80.5 µM, an IC50 [3] of 9.5 µg/mL (≈ 16.1 µM) and an inhibition [1] of 53.8%. It also gave an IC50 [4] of 2.7 µg/mL (≈ 4.59 µM).

`O=C1O[C@H]([C@@H](O)CO)C(O)=C1O` [ASCORBIC ACID] gave an IC50 [3] of 5.5 µg/mL (≈ 31.2 µM), an inhibition [1] of 44.1% and an IC50 [4] greater than 50 µg/mL.

With `COc1cc(C(=O)O)ccc1O[C@@H]1O[C@H](COC(=O)/C=C/c2cc(OC)c(O)c(OC)c2)[C@@H](O)[C@H](O)[C@H]1O` the IC50 [2] was greater than 186 µM, the IC50 [3] was 22.7 µg/mL (≈ 42.3 µM) and the inhibition [1] was 38.4%. The IC50 [4] was 46.3 µg/mL (≈ 86.3 µM).

In the case of `CCOC(=O)[C@]1(O)C[C@@H](O)[C@@H](OC(=O)/C=C/c2cc(OC)c(O)c(OC)c2)[C@H](OC(=O)/C=C/c2ccc(O)c(O)c2)C1`, the IC50 [2] is reported as 73.9 µM, the IC50 [3] is reported as 6.1 µg/mL (≈ 10.4 µM) and the inhibition [1] is reported as 54.9%. For the same compound, the IC50 [4] was 2 µg/mL (≈ 3.4 µM).

Work on `O=c1c(O[C@@H]2O[C@H](CO)[C@@H](O)[C@H](O)[C@H]2O)c(-c2ccc(O)c(O)c2)oc2cc(O)cc(O)c12` [ISOQUERCETIN] yielded an IC50 [3] of 16.6 µg/mL (≈ 35.7 µM), an inhibition [1] of 49.9% and an IC50 [4] of 3.4 µg/mL (≈ 7.32 µM).

Compound `O=C(/C=C/c1ccc(O)c(O)c1)O[C@H]1[C@H](O)C[C@](O)(C(=O)O)C[C@H]1OC(=O)/C=C/c1ccc(O)c(O)c1` has an IC50 [2] of 10.5 µM, an IC50 [3] of 5.9 µg/mL (≈ 11.4 µM) and an inhibition [1] of 51.7%. It also gave an IC50 [4] of 3.3 µg/mL (≈ 6.39 µM).

For `O=C(O)C1=CO[C@@H](O[C@@H]2O[C@H](CO)[C@@H](O)[C@H](O)[C@H]2O)[C@@H]2C(CO)=CC[C@H]12` [GENIPOSIDIC ACID], the IC50 [2] was greater than 267 µM, the IC50 [3] was greater than 50 µg/mL and the inhibition [1] was 4.8%. The IC50 [4] was greater than 50 µg/mL.

With `CCOC(=O)[C@]1(O)C[C@@H](O)[C@@H](O)[C@H](OC(=O)/C=C/c2ccc(O)c(O)c2)C1` [ETHYL CHLOROGENATE] the IC50 [2] was 116 µM, the IC50 [3] was 7.1 µg/mL (≈ 18.6 µM) and the inhibition [1] was 51.1%. For the same compound, the IC50 [4] was 1 µg/mL (≈ 2.62 µM).

Work on `COC(=O)C1=CO[C@@H](O[C@@H]2O[C@H](CO)[C@@H](O)[C@H](O)[C@H]2O)[C@@H]2C(CO)=CC[C@H]12` [GENIPOSIDE] yielded an IC50 [2] greater than 257 µM, an IC50 [3] greater than 50 µg/mL and an inhibition [1] of 2%. It also gave an IC50 [4] greater than 50 µg/mL.

In the case of VITAMIN E [listing 2 of 2 here], the IC50 [3] is reported as 9.4 µg/mL and the IC50 [4] is reported as greater than 50 µg/mL.

Work on `Oc1ccc(/C=C/c2cc(O)cc(O)c2)cc1` [RESVERATROL] yielded an IC50 [3] of 17.1 µg/mL (≈ 74.9 µM), an inhibition [1] of 39.1% and an IC50 [4] of 37.9 µg/mL (≈ 166 µM).

Compound `O=C(O)/C=C/c1ccc(O)c(O)c1` [CAFFEIC ACID] has an IC50 [3] of 3.2 µg/mL (≈ 17.8 µM), an inhibition [1] of 54.1% and an IC50 [4] of 0.5 µg/mL (≈ 2.78 µM).
